One experiment concerns the target Dipeptidyl peptidase 4 (Rattus norvegicus, UniProt P14740). Put plainly: Inhibition of DPP4 in rat plasma by fluorescence assay. The class given is cell-free.
Experiment [1] deals with Rattus norvegicus. In words: Inhibition of DPP4 in Sprague-Dawley rat plasma at 3 mg/kg, po after 30 mins. The class given is functional. Particulars: 0.5 h.
Experiment [2] concerns Rattus norvegicus. Put plainly: Inhibition of DPP4 in Sprague-Dawley rat plasma at 3 mg/kg, po after 9 hrs. The class given is functional.
The species named for experiment [3] is Rattus norvegicus. In words: Reduction in plasma glucose level in Sprague-Dawley rat by oral glucose tolerance test. The format is functional, organism-based. An outline of the steps:
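Male SD rats (400–460 g) fasted at least 20 h, dosed orally with 0.1, 0.3 or 1 mg/kg in 0.5% methyl cellulose (vehicle control) at −30 min. Oral glucose 1 g/kg at 0 min. Tail-vein blood at −5, 5, 10, 15, 30, 60, 120 min; plasma glucose by glucose oxidase peroxidase dye method.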

Activity calls are given as the source filed them. The rule behind the calls is not given here.

Chain of Dipeptidyl peptidase 4 (P14740 whole entry): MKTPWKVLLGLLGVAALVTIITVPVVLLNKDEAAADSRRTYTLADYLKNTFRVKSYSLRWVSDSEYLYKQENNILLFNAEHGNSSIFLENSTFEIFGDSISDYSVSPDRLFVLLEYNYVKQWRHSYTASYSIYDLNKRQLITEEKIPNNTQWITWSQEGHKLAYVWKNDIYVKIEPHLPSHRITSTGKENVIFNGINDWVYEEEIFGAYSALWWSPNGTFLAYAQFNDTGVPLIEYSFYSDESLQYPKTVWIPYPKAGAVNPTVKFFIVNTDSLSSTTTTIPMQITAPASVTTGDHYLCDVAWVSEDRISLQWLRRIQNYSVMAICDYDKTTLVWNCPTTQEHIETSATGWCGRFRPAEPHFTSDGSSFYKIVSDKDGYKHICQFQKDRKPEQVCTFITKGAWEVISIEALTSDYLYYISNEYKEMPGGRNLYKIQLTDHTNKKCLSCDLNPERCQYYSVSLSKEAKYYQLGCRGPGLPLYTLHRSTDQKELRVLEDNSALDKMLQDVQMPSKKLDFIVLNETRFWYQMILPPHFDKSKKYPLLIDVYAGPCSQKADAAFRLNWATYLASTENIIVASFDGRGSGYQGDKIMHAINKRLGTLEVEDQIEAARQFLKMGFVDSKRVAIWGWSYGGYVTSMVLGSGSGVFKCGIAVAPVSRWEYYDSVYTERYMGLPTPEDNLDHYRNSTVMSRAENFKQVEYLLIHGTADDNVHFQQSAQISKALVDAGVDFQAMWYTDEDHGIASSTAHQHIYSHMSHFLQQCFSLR

For `Cc1nsc(N2CCCN(C(=O)[C@@H]3CN[C@H](C(=O)N4CCCC4)C3)CC2)n1`, on Dipeptidyl peptidase 4, the IC50 (commonly the concentration that gives 50% inhibition) amounted to 760 nM.
`CC(C)c1nsc(N2CCN(C(=O)[C@@H]3CN[C@H](C(=O)N4CCCC4)C3)CC2)n1`: the concentration for half-maximal inhibition (IC50) at Dipeptidyl peptidase 4 stood at 190 nM. Besides, the inhibition in vivo (commonly the change of the read-out against control, counted positive when it falls) at 3 mg/kg in the experiment on Rattus norvegicus [1] is 85%; in the experiment with Rattus norvegicus [2], 43%.
For `Cc1nsc(N2CCN(C(=O)[C@H]3C[C@@H](C(=O)N4CCCC4)N[C@H]3C)CC2)n1`, in that order: 69 nM, 89% and 74%.
For `O=C([C@@H]1CN[C@H](C(=O)N2CCCC2)C1)N1CCN(c2nc(-c3ccccc3)ns2)CC1`, in that order: 150 nM, 64% and 11%.
In the same order, the values of `COCc1nsc(N2CCN(C(=O)[C@@H]3CN[C@H](C(=O)N4CCCC4)C3)CC2)n1` are 49 nM, 52% and 41%.
At Dipeptidyl peptidase 4, `O=C([C@@H]1CN[C@H](C(=O)N2CCCC2)C1)N1CCN(c2nc(C(F)(F)F)ns2)CC1` gave an IC50 of 140 nM. Also, the results for the inhibition in vivo at 3 mg/kg in the experiment on Rattus norvegicus [1] and in the experiment with Rattus norvegicus [2] were 91% and 54%, respectively.
Take `Cc1nc(N2CCN(C(=O)[C@@H]3CN[C@H](C(=O)N4CCCC4)C3)CC2)no1`: the IC50 at Dipeptidyl peptidase 4 amounted to 960 nM.
Molecule `Cc1nsc(N2CCN(C(=O)[C@@H]3CN[C@H](C(=O)N4CCCC4)C3)CC2)n1` returned an IC50 at Dipeptidyl peptidase 4 of 58 nM. Further, the inhibition in vivo at 3 mg/kg came out at 84% with Rattus norvegicus [1] and 53% with Rattus norvegicus [2].
As for `Cc1cnc(N2CCN(C(=O)[C@@H]3CN[C@H](C(=O)N4CCCC4)C3)CC2)s1`, half-maximal inhibition against Dipeptidyl peptidase 4 (IC50) was put at 320 nM.
For the molecule `Cc1nsc(N2CCN(C(=O)[C@@H]3CN[C@H](C(=O)N4CCSC4)C3)CC2)n1`, the concentration for half-maximal inhibition (IC50) against Dipeptidyl peptidase 4 came out at 76 nM. Further, the inhibition in vivo at 3 mg/kg amounted to 91% with Rattus norvegicus [1] and 75% with Rattus norvegicus [2].
The molecule `Cc1nsc(N2CCN(C(=O)[C@H]3C[C@@H](C(=O)N4CCSC4)N[C@H]3C)CC2)n1` gave a half-inhibitory concentration (IC50) on Dipeptidyl peptidase 4 of 60 nM. Besides, the inhibition in vivo at 3 mg/kg came out at 95% with Rattus norvegicus [1] and 72% in the experiment with Rattus norvegicus [2]. In the experiment filed under Rattus norvegicus [3], the outcome was Active.
On Dipeptidyl peptidase 4, `Cc1nsc(C2CCN(C(=O)[C@@H]3CN[C@H](C(=O)N4CCCC4)C3)CC2)n1` registered a 50% inhibitory concentration (IC50) of 450 nM.
Still for that read-out and setting: then `Cc1cc(N2CCN(C(=O)[C@@H]3CN[C@H](C(=O)N4CCCC4)C3)CC2)sn1`, with 240 nM; and `Cc1nc(N2CCN(C(=O)[C@@H]3CN[C@H](C(=O)N4CCCC4)C3)CC2)sc1C`, with 510 nM.
On Dipeptidyl peptidase 4, `CCc1nsc(N2CCN(C(=O)[C@@H]3CN[C@H](C(=O)N4CCCC4)C3)CC2)n1` displayed an IC50 of 120 nM. The results for the inhibition in vivo at 3 mg/kg in the experiment on Rattus norvegicus [1] and with Rattus norvegicus [2] were 80% and 47%, respectively.
Consider `Cc1ncc(N2CCN(C(=O)[C@@H]3CN[C@H](C(=O)N4CCCC4)C3)CC2)s1`, for which half-maximal inhibition at Dipeptidyl peptidase 4 (IC50) required 340 nM.
In turn, `O=C([C@@H]1CN[C@H](C(=O)N2CCCC2)C1)N1CCN(c2ncns2)CC1` had an IC50 on Dipeptidyl peptidase 4 of 45 nM. In addition, the inhibition in vivo at 3 mg/kg came to 85% in the experiment with Rattus norvegicus [1] and 56% in the experiment with Rattus norvegicus [2].
`CCCc1nsc(N2CCN(C(=O)[C@@H]3CN[C@H](C(=O)N4CCCC4)C3)CC2)n1`: half-maximal inhibition on Dipeptidyl peptidase 4 (IC50) required 110 nM. The inhibition in vivo at 3 mg/kg in the experiment with Rattus norvegicus [1] turned out to be 81%; in the experiment with Rattus norvegicus [2] it was 48%.
